Series [1] has as its system 4T1 cells. In words: In vitro cytotoxicity, WST-8 assay. The class given is cell-based, mouse. The following applies: 48 hours, WST-8, n=5. (In general: Formazan colour is commonly taken as a measure of viable cells.)
A short description of series [2]: Pharmacokinetic studies in rats. The class given is in vivo, Sprague Dawley (SD) rats. Put shortly:
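Female SD rats (200±20 g), three per group, received a single tail-vein injection in 0.9% saline (10 mg/kg drug-equivalent). Retro-orbital blood was taken at 5, 15 and 30 min and at 1, 1.5, 2, 4, 7, 10 and 24 h into heparinized tubes. Plasma was stored at −20°C, extracted, redissolved in acetonitrile, filtered and quantified by HPLC against spiked-plasma standard curves. Parameters came from a two-compartment model fit.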

The test system of series [3] is 4T1 murine breast tumors. In words: In vivo anticancer efficacy. Particulars: 4T1 tumor-bearing BALB/c mice, PTX 10 mg/kg i.v. at days 10, 13, 16, 19. The essentials:
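Female BALB/c mice (4–6 weeks old) were inoculated subcutaneously in the left back, under anesthesia, with ~5×10^5 4T1 cells in PBS. Dosing began at a tumor volume of about 50–100 mm3: 10 mg/kg drug-equivalent by tail-vein injection on days 10, 13, 16 and 19 after inoculation, with a normal-saline control. Tumors (V = L×W²/2) and body weight were measured every 2 days until day 23. Survival was followed until death from tumor growth or treatment.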

A short description of series [4]: Toxicity in tumor-bearing mice. The following applies: PTX 10 mg/kg i.v. in 4T1 tumor-bearing BALB/c mice. The class given is in vivo.
Where [5] appears, read: Sprague-Dawley, rat, plasma, iv, 10 mg/kg.
[6] abbreviates: rats, i.v. tail vein, 10 mg/kg of PTX, two-compartment model.

For the molecule `CC(=O)O[C@H]1C(=O)[C@@]2(C)[C@H]([C@H](OC(=O)c3ccccc3)[C@]3(O)C[C@H](OC(=O)[C@H](O)[C@@H](NC(=O)c4ccccc4)c4ccccc4)C(C)=C1C3(C)C)[C@]1(OC(C)=O)CO[C@@H]1C[C@@H]2O` [Free PTX, paclitaxel], the “cytotoxicity (cell viability) compared with other formulations” value in series [1] is “stronger inhibition effects compared to the PEGylated nanoparticles”. Besides, in series [2] (setting [5]), the AUC(0-inf) was found to be 49200 ± 16900 ng·h/mL, the AUC(0-t) stood at 46600 ± 16800 ng·h/mL, the clearance was 8.5 mL/min/kg and the k el was 0.000511 s⁻¹. In series [2] (setting [6]), the “K12 (transfer rate constant from central to periphery compartment)” value amounted to 0.45 ± 0.33 h⁻¹, the “K21 (transfer rate constant from periphery to central compartment)” value was found to be 0.55 ± 0.24 h⁻¹, the “V1 (volume of central compartment)” value was 0.28 ± 0.02 L/kg and the “V2 (volume of periphery compartment)” value was 0.21 ± 0.12 L/kg. In series [3], this molecule gave a median survival time of 31 days. Also, in series [3] (n=8), the tumor inhibition rate is 32.5%. Moreover, the “acute toxicity / deaths after intravenous injection” value in series [4] is recorded as “some deaths were observed a few minutes after the injection”.

For orientation: AUC(0-inf) means total exposure, with the tail of the curve extrapolated. The AUC(0-t) is exposure summed from dosing to a finite time, without extrapolation to infinity. A higher AUC(0-t) goes with more exposure. In general, clearance refers to the volume of plasma or blood freed of the substance per unit of time. A low value points to a low capacity for elimination.

The record behind these values is publication PMC4356685 (International Journal of Nanomedicine, 2015).
